For 37 sequences, folding enthalpy and Tm results are on record in the array DNA melting data of Ke et al. (doi:10.1101/2024.01.08.574731).

Data set [1] can be described thus: folding enthalpy; higher = less favourable; fluorescence melt of hairpins on a sequencing array, two-state fit. The note with it: sodium 0.088 M. A digest of the protocol:
(§1)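 On a sequenced MiSeq flow cell, library hairpins with annealed Cy3 and quencher oligos were imaged for Cy3 fluorescence in 2.5 °C steps up to 60 °C, in 50 mM Na-HEPES pH 8.0, 25 mM NaCl. Normalisation used pre-quench Cy3 and control constructs. Bootstrapped two-state fits gave melting temperature and folding enthalpy, combined by inverse variance across four replicates and with fitted temperatures raised by 9.35 °C to match UV melts.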

Data set [2] in a line: melting temperature; fluorescence melt of hairpins on a sequencing array, two-state fit, raised by 9.35 °C to match UV melts. The note with it: sodium 0.088 M. A digest of the protocol: as §1

As to GAAGGAGGAAACTCTTTC (((.(((....))).))), the folding enthalpy in data set [1] is -20.7 kcal/mol. Moreover, the Tm in data set [2] worked out at 31.6 °C.

On to GGGCGTCGAAAGACCCCC (((.(((....))).))), for which the folding enthalpy in data set [1] is -16.6 kcal/mol. Also, in data set [2], the Tm was 59 °C.

For GAGTCTGGAAACAGGCTC (((.(((....))).))), in data set [1], the folding enthalpy is -44 kcal/mol. Besides, the Tm in data set [2] amounted to 52.2 °C.

Consider GTCTCCCGAAAGGGGAC (((.(((....)))))), for which the folding enthalpy in data set [1] is -31.4 kcal/mol. In data set [2], the Tm amounted to 54.8 °C.

For the sequence GATCCTCAAGAGGATC ((((((....)))))), the folding enthalpy in data set [1] was -38 kcal/mol. Moreover, in data set [2], the Tm is 53.4 °C.

GCTTCGGCGAAAGCCAGC (((..(((....)))))): the folding enthalpy in data set [1] is -10.3 kcal/mol. Besides, the Tm in data set [2] came to 40.2 °C.

Regarding GGTAACCCGAAAGGGACC (((..(((....)))))), the folding enthalpy in data set [1] was -14.9 kcal/mol. In addition, in data set [2], the Tm came out at 36.5 °C.

For GTATGTGGAAACACACAC ((.((((....)))).)), the folding enthalpy in data set [1] was -17.1 kcal/mol. The Tm in data set [2] came out at 35.2 °C.

Turning to GTCACTGGAAACAGTAAC ((.((((....)))).)), in data set [1], the folding enthalpy is -15.6 kcal/mol. Moreover, the Tm in data set [2] stood at 31.3 °C.

Take GATCTTGCGGAAGATC ((((((....)))))): in data set [1], the folding enthalpy was -36 kcal/mol. For the same sequence, the Tm in data set [2] came to 42.7 °C.

In the case of GAACGGAAACGTTC (((((....))))), the folding enthalpy in data set [1] was -31.7 kcal/mol. Moreover, the Tm in data set [2] was 55.2 °C.

In the case of GCTCCCGAAAGGGAGAGC ((((((....)))..))), in data set [1], the folding enthalpy is -11.8 kcal/mol. Also, the Tm in data set [2] is 65.8 °C.

Consider GATCAGGTCACTGATC ((((((....)))))), for which the folding enthalpy in data set [1] is -45.8 kcal/mol. Besides, the Tm in data set [2] was found to be 59.4 °C.

Consider GTCCTAGGAAACTAGGAC (((((((....))))))), for which, in data set [1], the folding enthalpy was -51 kcal/mol. Besides, in data set [2], the Tm is 57.2 °C.

Turning to GATCGGAAAGCCGATC ((((((....)))))), in data set [1], the folding enthalpy was -35.4 kcal/mol. In addition, in data set [2], the Tm came out at 51.3 °C.

As to GAAGAAGCGAAAGCTTTC (((..(((....)))))), the folding enthalpy in data set [1] was -9.3 kcal/mol. For the same sequence, the Tm in data set [2] is 30.1 °C.

Take GTATCACGAAAGTGGTAC (((.(((....))).))): in data set [1], the folding enthalpy is -27.9 kcal/mol. The Tm in data set [2] stood at 52.8 °C.

In the case of GCATAGCGAAAGCCAGGC ((.(.((....)).).)), the folding enthalpy in data set [1] is -12.3 kcal/mol. Also, the Tm in data set [2] stood at 32.9 °C.

Take GCCACGCGAAAGCCTCGC ((.(.((....)).).)): the folding enthalpy in data set [1] is -7.67 kcal/mol. For the same sequence, in data set [2], the Tm amounted to 27 °C.

For the sequence GCGAAGTTTCGC ((((....)))), the folding enthalpy in data set [1] is -18.2 kcal/mol. The Tm in data set [2] was 50.7 °C.

On to GATATCCGAAAGGAATC (((.(((....)))))), for which the folding enthalpy in data set [1] was -12.9 kcal/mol. For the same sequence, the Tm in data set [2] came out at 30.2 °C.

In the case of GCTGGCGAAAGCCCTAGC ((((((....)))..))), the folding enthalpy in data set [1] was -12 kcal/mol. The Tm in data set [2] was 40.9 °C.

As for GAAGCCGAAAGGCCCTTC ((((((....)))..))), the folding enthalpy in data set [1] is -11.8 kcal/mol. The Tm in data set [2] was 31.3 °C.

As for GACGATCCGAAAGGAGTC (((..(((....)))))), the folding enthalpy in data set [1] was -22.1 kcal/mol. For the same sequence, the Tm in data set [2] amounted to 39.8 °C.

In the case of GGCCGAGGAAACCCGACC ((.((.(....).)).)), in data set [1], the folding enthalpy was -24.9 kcal/mol. The Tm in data set [2] was determined as 34 °C.

For the sequence GGAGTAGGAAACTGCTTC (.((.((....)).)).), the folding enthalpy in data set [1] is -32.7 kcal/mol. In data set [2], the Tm is 41.4 °C.

Regarding GCCACCGGAAACGGCAGC ((..(((....)))..)), the folding enthalpy in data set [1] is -15.6 kcal/mol. In addition, the Tm in data set [2] worked out at 31 °C.

As for GCGAGTAATCGC ((((....)))), the folding enthalpy in data set [1] is -20.9 kcal/mol. Besides, the Tm in data set [2] is 58.6 °C.

Take GGGTGCGAAAGCACTCCC ((((((....)))..))): the folding enthalpy in data set [1] was -10.4 kcal/mol. Besides, in data set [2], the Tm was 53.5 °C.

Regarding GCTCAAGGAAACTTGGGC ((.((((....)))).)), in data set [1], the folding enthalpy is -37.4 kcal/mol. For the same sequence, the Tm in data set [2] came out at 50 °C.

As for GGGCCTCGAAAGAGACCC (((.(((....))).))), the folding enthalpy in data set [1] is -43 kcal/mol. The Tm in data set [2] is 56 °C.

For the sequence GTATTACGAAAGTAGTAC (((.(((....))).))), in data set [1], the folding enthalpy was -28.4 kcal/mol. The Tm in data set [2] was determined as 41.3 °C.

GATCTTGCCAAAGATC ((((((....)))))): in data set [1], the folding enthalpy is -39 kcal/mol. Moreover, the Tm in data set [2] amounted to 55 °C.

For the sequence GCGTGTCGAAAGACCCGC (((.(((....))).))), the folding enthalpy in data set [1] was -42 kcal/mol. The Tm in data set [2] is 58 °C.

With GCGAGACGAAAGTCCCGC (((.(((....))).))), the folding enthalpy in data set [1] was -35.6 kcal/mol. For the same sequence, the Tm in data set [2] is 59 °C.

As to GGGGCTGGAAACAGTCCC (((.(((....))).))), the folding enthalpy in data set [1] is -50.6 kcal/mol. Also, in data set [2], the Tm stood at 59.1 °C.

GGGGACGAAAGTCGACCC ((((((....)))..))): the folding enthalpy in data set [1] is -18.3 kcal/mol. For the same sequence, the Tm in data set [2] turned out to be 48.9 °C.
